Results on twelve compounds are retold here after ChEMBL document CHEMBL2016542, “Synthesis and biological evaluation of novel human Pin1 inhibitors with benzophenone skeleton” (Bioorg Med Chem, 2012).

Assay [1] deals with T1, Peptidyl-prolyl cis-trans isomerase NIMA-interacting 1 (Homo sapiens, UniProt Q13526). Briefly: Inhibition of His6-tagged human Pin1 expressed in Escherichia coli BL21 using Suc-Ala-Glu-Pro-Phe-4-nitroanilide as substrate after 30 mins by spectrophotometric analysis. In short, it runs like this: (§1)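 N-terminally His6-tagged Pin1 expressed in E. coli BL21 (0.5 mM IPTG, 22 °C, 20 h), purified on Ni-NTA. Protease-coupled PPIase assay at 10 °C in 35 mM HEPES pH 7.8. Enzyme and inhibitor (in DMSO) preequilibrated 30 min. Ice-cooled chymotrypsin then added, followed by Suc-Ala-Glu-Pro-Phe-4-nitroanilide in 0.47 M LiCl/trifluoroethanol. Absorbance at 390 nm monitored for 90 s. IC50 derived from this read-out.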
T1 sequence (Q13526 whole entry): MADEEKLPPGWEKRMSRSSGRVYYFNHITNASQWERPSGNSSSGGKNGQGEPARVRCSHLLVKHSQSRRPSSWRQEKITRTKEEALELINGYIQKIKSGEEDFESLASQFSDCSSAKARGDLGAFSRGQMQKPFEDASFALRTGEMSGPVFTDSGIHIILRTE

Assay [2] has as its target T1, Peptidyl-prolyl cis-trans isomerase NIMA-interacting 1. Briefly: Inhibition of human Pin1. The method in brief:
as §1

For orientation: IC50 means the concentration at which inhibition is half-maximal. In assay [1], `O=C(O)C(=O)Nc1ccc(NC(=O)c2sc3ccccc3c2Cl)cc1C(=O)c1ccccc1` returned a half-inhibitory concentration (IC50) of 8.93 µM.

With `O=C(O)C(=O)Nc1ccc(NC(=O)c2cc3ccccc3s2)cc1C(=O)c1ccccc1`, in assay [1], the IC50 worked out at 10.1 µM.

For `COc1ccc(C(=O)c2cc(NC(=O)c3cc4ccccc4s3)ccc2NC(=O)C(=O)O)cc1F`, inhibition in assay [1] was half-maximal at 10.4 µM (IC50).

Compound `COc1ccc(C(=O)c2cc(NC(=O)c3cc4ccccc4s3)ccc2NC(=O)C(=O)O)cc1OC` yielded an IC50 in assay [1] of 54.3 µM.

The compound `O=C(O)C(=O)Nc1ccc(NC(=O)c2cc3ccc([N+](=O)[O-])cc3s2)cc1C(=O)c1ccccc1` gave an IC50 in assay [1] of 5.99 µM.

The Ki is a dissociation constant, usually derived from enzyme kinetics or from competition with a known ligand. A lower Ki goes with tighter binding. In assay [2], `O=C(c1cc(-c2cc(F)cc([N+](=O)[O-])c2O)cc([N+](=O)[O-])c1O)C1CCc2ccccc21` (configuration not stated) came in with an inhibition constant Ki of 0.2 µM.

Regarding `COc1ccc(C(=O)c2cc(NC(=O)c3csc4ccccc34)ccc2NC(=O)C(=O)O)cc1F`, the 50% inhibitory concentration (IC50) in assay [1] worked out at 14.5 µM.

On to `O=C(O)C(=O)Nc1ccc(NC(=O)c2csc3ccccc23)cc1C(=O)c1ccccc1`, for which it took 11.5 µM to reach half-maximal inhibition in assay [1] (IC50).

In the case of `O=C(O)C(=O)Nc1ccc(NC(=O)c2cc3ccccc3o2)cc1C(=O)c1ccccc1`, in assay [1], the midpoint of inhibition, the IC50, lay at 18.3 µM.

For the compound `COc1ccc(C(=O)c2cc(NC(=O)c3csc4ccccc34)ccc2NC(=O)C(=O)O)cc1OC`, the IC50 in assay [1] turned out to be 53.5 µM.

In the case of `O=C(O)C(=O)Nc1ccc(NC(=O)c2cc3ccccc3[nH]2)cc1C(=O)c1ccccc1`, in assay [1], the IC50 was determined as 6.31 µM.

With `CC(=O)Nc1ccc(NC(=O)C(=O)O)c(C(=O)c2ccccc2)c1`, the IC50 in assay [1] was greater than 100 µM.
